Holding throughout (type): functional
Experiment [1] can be described thus: Antifungal activity against Lichtheimia ornata clinical isolate after 48 hrs by EUCAST method. In short, it runs like this:
(§1)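 EUCAST broth microdilution, with spore inoculum counted in a hematocytometer. Final drug concentrations were 16 to 0.03 or 8 to 0.015 mg/liter depending on agent. Plates were incubated at 35°C in humid air and read visually with a mirror at 24 and 48 h. Endpoint was complete visual growth inhibition, except for echinocandins, where it was MEC (altered hyphal morphology versus growth control). Aspergillus QC strains were included.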

The nature of experiment [2]: Antifungal activity against Lichtheimia ramosa clinical isolate after 48 hrs by EUCAST method. In outline:
as §1

Experiment [3] relates to Lichtheimia corymbifera. The experiment is described as follows: Antifungal activity against Lichtheimia corymbifera clinical isolate after 48 hrs by EUCAST method. In outline: as §1
Experiment [4] relates to Lichtheimia corymbifera. The experiment is described as follows: Antifungal activity against Lichtheimia corymbifera clinical isolate after 24 hrs by EUCAST method. In short, it runs like this: as §1
The nature of experiment [5]: Antifungal activity against Lichtheimia ornata clinical isolate after 24 hrs by EUCAST method. In short, it runs like this:
as §1

A short description of experiment [6]: Antifungal activity against Lichtheimia ramosa clinical isolate after 24 hrs by EUCAST method. In outline:
as §1

Molecules are shown by their SMILES. ≈ marks a conversion by molar mass, not a printed value. Numbered stars: 1 amine (or outer) side, 2 acyl side, 3 side chain; on linkers, the order of the positions; unused ones are H or OH. Bridge positions count the residues as written; N and C are the ends. Square brackets hold non-standard residues; d marks the D form. Peptide text beside a SMILES is read from it. * marks the point of attachment. hTyr(3S-OH,4S-OH,3'-OSO3H) = N[C@H](C(=O)O)[C@H](O)[C@@H](O)c1ccc(O)c(OS(=O)(=O)O)c1; pTerphenylCO(4''-OnC5H11) = CCCCCOc1ccc(-c2ccc(-c3ccc(C(=O)*)cc3)cc2)cc1; Orn(4R-OH,5R-OH) = O=C([C@H](C[C@@H](O)[C@@H](O)N[*:3])N[*:1])[*:2]; hTyr(3S-OH,4S-OH) = N[C@H](C(=O)O)[C@H](O)[C@@H](O)c1ccc(O)cc1; Pro(3S-OH,4S-Me) = C[C@H]1CN[C@H](C(=O)O)[C@H]1O; X1 = CCCCCOc1ccc(-c2cc(-c3ccc(C(=O)*)cc3)no2)cc1; Gln(3R-OH) = NC(=O)C[C@@H](O)[C@H](N)C(=O)O; Hyp = O=C(O)[C@@H]1C[C@@H](O)CN1

By MIC is commonly meant the least concentration at which growth counts as inhibited. The low end stands for a more susceptible organism, the high end for a less susceptible organism.

With `C[C@@H](c1nc(-c2ccc(C#N)cc2)cs1)[C@](O)(Cn1cncn1)c1ccc(F)cc1F` [RAVUCONAZOLE], the MIC in experiment [1] was 2 µg/mL (≈ 4.57 µM); in experiment [2], 3.42 µg/mL (≈ 7.82 µM); against Lichtheimia corymbifera [3], 1.86 µg/mL (≈ 4.25 µM); with Lichtheimia corymbifera [4], 1.34 µg/mL (≈ 3.06 µM); in experiment [5], 1 µg/mL (≈ 2.29 µM); in experiment [6] it was 1.44 µg/mL (≈ 3.29 µM).
On to `CC[C@@H]([C@H](C)O)n1ncn(-c2ccc(N3CCN(c4ccc(OC[C@@H]5CO[C@@](Cn6cncn6)(c6ccc(F)cc6F)C5)cc4)CC3)cc2)c1=O` [POSACONAZOLE], for which the MIC came to 0.25 µg/mL (≈ 0.357 µM) in experiment [1]; 0.69 µg/mL (≈ 0.985 µM) in experiment [2]; 0.58 µg/mL (≈ 0.828 µM) in the experiment on Lichtheimia corymbifera [3]; 0.37 µg/mL (≈ 0.528 µM) in the experiment with Lichtheimia corymbifera [4]; 0.25 µg/mL (≈ 0.357 µM) in experiment [5]; 0.32 µg/mL (≈ 0.457 µM) in experiment [6].
As to `C[C@@H](c1ncncc1F)[C@](O)(Cn1cncn1)c1ccc(F)cc1F` [VORICONAZOLE], the MIC worked out at 16 µg/mL (≈ 45.8 µM) in experiment [1]; 15.1 µg/mL (≈ 43.1 µM) in experiment [2]; 11.5 µg/mL (≈ 33 µM) in the experiment with Lichtheimia corymbifera [3]; 11.1 µg/mL (≈ 31.8 µM) against Lichtheimia corymbifera [4]; 16 µg/mL (≈ 45.8 µM) in experiment [5]; 12.6 µg/mL (≈ 36 µM) in experiment [6].
In the case of `C[C@@H]1[C@H](O)[C@@H](C)/C=C/C=C/C=C/C=C/C=C/C=C/C=C/[C@H](O[C@@H]2O[C@H](C)[C@@H](O)[C@H](N)[C@@H]2O)C[C@@H]2O[C@](O)(C[C@@H](O)C[C@@H](O)[C@H](O)CC[C@@H](O)C[C@@H](O)CC(=O)O[C@H]1C)C[C@H](O)[C@H]2C(=O)O` [AMPHOTERICIN B], the minimal inhibitory concentration (MIC) in experiment [1] is 0.12 µg/mL (≈ 0.13 µM); in experiment [2], 0.14 µg/mL (≈ 0.152 µM); with Lichtheimia corymbifera [3] it was 0.14 µg/mL (≈ 0.152 µM); against Lichtheimia corymbifera [4] it was 0.07 µg/mL (≈ 0.0758 µM); in experiment [5] it was 0.12 µg/mL (≈ 0.13 µM); in experiment [6], 0.08 µg/mL (≈ 0.0866 µM).
In the case of `CN(C/C=C/C#CC(C)(C)C)Cc1cccc2ccccc12` [TERBINAFINE], the MIC in experiment [1] was 0.5 µg/mL (≈ 1.72 µM); in experiment [2], 1 µg/mL (≈ 3.43 µM); in the experiment on Lichtheimia corymbifera [3], 0.75 µg/mL (≈ 2.57 µM); against Lichtheimia corymbifera [4] it was 0.48 µg/mL (≈ 1.65 µM); in experiment [5], 0.25 µg/mL (≈ 0.858 µM); in experiment [6], 0.56 µg/mL (≈ 1.92 µM).
On to `CCCCCOc1ccc(-c2ccc(-c3ccc(C(=O)N[C@H]4C[C@@H](O)[C@@H](O)NC(=O)[C@@H]5[C@@H](O)[C@@H](C)CN5C(=O)[C@H]([C@@H](C)O)NC(=O)[C@H]([C@H](O)[C@@H](O)c5ccc(O)cc5)NC(=O)[C@@H]5C[C@@H](O)CN5C(=O)[C@H]([C@@H](C)O)NC4=O)cc3)cc2)cc1` [ANIDULAFUNGIN] ({pTerphenylCO(4''-OnC5H11)}-[Orn(4R-OH,5R-OH)]T[Hyp][hTyr(3S-OH,4S-OH)]T[Pro(3S-OH,4S-Me)]; lactam 1-C), for which the MIC in experiment [1] is 32 µg/mL (≈ 28.1 µM); in experiment [2] it was 5.15 µg/mL (≈ 4.52 µM); in the experiment on Lichtheimia corymbifera [3] it was 10.8 µg/mL (≈ 9.48 µM); against Lichtheimia corymbifera [4], 1.99 µg/mL (≈ 1.75 µM); in experiment [5] it was 4 µg/mL (≈ 3.51 µM); in experiment [6] it was 3.58 µg/mL (≈ 3.14 µM).
With `CCC(C)n1ncn(-c2ccc(N3CCN(c4ccc(OCC5COC(Cn6cncn6)(c6ccc(Cl)cc6Cl)O5)cc4)CC3)cc2)c1=O` (centres undefined) [ITRACONAZOLE], the MIC in experiment [1] was 1 µg/mL (≈ 1.42 µM); in experiment [2] it was 2.38 µg/mL (≈ 3.37 µM); against Lichtheimia corymbifera [3], 1.03 µg/mL (≈ 1.46 µM); against Lichtheimia corymbifera [4] it was 0.62 µg/mL (≈ 0.879 µM); in experiment [5] it was 0.5 µg/mL (≈ 0.709 µM); in experiment [6], 0.92 µg/mL (≈ 1.3 µM).
For `CCCCCOc1ccc(-c2cc(-c3ccc(C(=O)N[C@H]4C[C@@H](O)[C@@H](O)NC(=O)[C@@H]5[C@@H](O)[C@@H](C)CN5C(=O)[C@H]([C@H](O)CC(N)=O)NC(=O)[C@H]([C@H](O)[C@@H](O)c5ccc(O)c(OS(=O)(=O)O)c5)NC(=O)[C@@H]5C[C@@H](O)CN5C(=O)[C@H]([C@@H](C)O)NC4=O)cc3)no2)cc1` [MICAFUNGIN] (X1-[Orn(4R-OH,5R-OH)]T[Hyp][hTyr(3S-OH,4S-OH,3'-OSO3H)][Gln(3R-OH)][Pro(3S-OH,4S-Me)]; lactam 1-C), the MIC was determined as 32 µg/mL (≈ 25.2 µM) in experiment [1]; 21.4 µg/mL (≈ 16.8 µM) in experiment [2]; 12.6 µg/mL (≈ 9.95 µM) with Lichtheimia corymbifera [3]; 8.92 µg/mL (≈ 7.02 µM) against Lichtheimia corymbifera [4]; 32 µg/mL (≈ 25.2 µM) in experiment [5]; 6.85 µg/mL (≈ 5.39 µM) in experiment [6].
Take `CC[C@H](C)C[C@H](C)CCCCCCCCC(=O)N[C@H]1C[C@@H](O)[C@@H](NCCN)NC(=O)[C@@H]2[C@@H](O)CCN2C(=O)[C@H]([C@H](O)CCN)NC(=O)[C@H]([C@H](O)[C@@H](O)c2ccc(O)cc2)NC(=O)[C@@H]2C[C@@H](O)CN2C(=O)[C@H]([C@@H](C)O)NC1=O` [CASPOFUNGIN]: the MIC in experiment [1] stood at 32 µg/mL (≈ 29.3 µM); in experiment [2] it was 21.4 µg/mL (≈ 19.6 µM); in the experiment with Lichtheimia corymbifera [3] it was 10 µg/mL (≈ 9.16 µM); with Lichtheimia corymbifera [4], 9.27 µg/mL (≈ 8.48 µM); in experiment [5] it was 32 µg/mL (≈ 29.3 µM); in experiment [6], 11 µg/mL (≈ 10.1 µM).

The record behind these values is ChEMBL document CHEMBL1275242, “Antifungal susceptibility profile of human-pathogenic species of Lichtheimia” (2010).
